pIC50: −log10 of the molar value. Calls of active or inactive are those of the source. No cut-off for these calls is given here.
Columns and labels:
Type in all cases: cell-based
[1] = Inhibition of NFkappaB signaling in human K562/ADR cells assessed as downregulation of MDR1 mRNA expression at 0.3 uM measured for 24 hrs by qRT-PCR analysis
Outline: (§1)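 K562/ADR cells exposed to 0.3 μM for 0–48 h, or to various concentrations for 24 h. RNA isolated with TRIzol, then qRT-PCR: 95 °C 30 s, then 40 cycles of 95 °C 5 s and 60 °C 20 s. MDR1 quantified by ΔΔCT against β-actin; triplicate.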

[2] = Inhibition of NFkappaB signaling in human K562/ADR cells assessed as inhibition of TNFalpha-induced MDR1 expression at 0.3 uM after 24 hrs by Western blot analysis
Outline: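 K562/ADR cells incubated 24 h with 0.3 μM plus 5 nM TNF-α. Lysates blotted for MDR1 (1:100) with β-actin (1:500) as loading control, detected by ECL. Densities normalised to β-actin; three experiments.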

[3] = Inhibition of NFkappaB signaling in human K562/ADR cells assessed as downregulation of MDR1 mRNA expression at 0.3 uM measured after 24 to 48 hrs by qRT-PCR analysis; outline: as §1
[4] = Inhibition of NFkappaB signaling-mediated MDR1 activity in human K562/ADR cells assessed as increase in intracellular accumulation of adriamycin at 0.3 uM incubated for 24 hrs followed by adriamycin addition measured after 1 hr by flow cytometric analysis (reference value: 46.3%)
Outline: (§2)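 K562/ADR cells, 4 × 10^6 per well, pretreated with 0.3 μM for 24 h at 37 °C; K562 and untreated K562/ADR run alongside. All incubated with 25 μM ADR for 1 h at 37 °C and washed three times with ice-cold PBS. ADR autofluorescence read by flow cytometry (ex 488 nm, em 575 nm) as mean intensity; three experiments.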

[5] = Inhibition of NFkappaB signaling-mediated MDR1 activity in human K562/ADR cells assessed as increase in intracellular accumulation of adriamycin at 0.3 uM incubated for 24 hrs followed by adriamycin addition measured after 1 hr by flow cytometric analysis relative to K562 cells; outline: as §2
[6] = Inhibition of NFkappaB signaling in human K562/ADR cells assessed as inhibition of TNFalpha-induced NFkappaB promoter activity at 0.1 to 0.3 uM after 24 hrs by luciferase reporter gene assay
Outline: (§3)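 Cells plated overnight, then transiently co-transfected with hMDR1-Luc or NF-κB-Luc plus pRL-SV Renilla plasmid by lipofection. Exposed to compound and TNF-α for 24 h. Firefly luciferase normalised to Renilla in a dual-luciferase readout.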

[7] = Inhibition of NFkappaB signaling in human K562/ADR cells assessed as downregulation of MDR1 expression at 0.3 uM measured for 24 hrs by Western blot analysis
Outline: (§4)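 K562/ADR cells treated with 0.3 μM for 0–48 h, or with various concentrations for 24 h, at 37 °C. Total protein extracted and 60 μg run on 10% SDS-PAGE, then PVDF. Blots probed with MDR1 antibody (1:100) and β-actin (1:500), detected by ECL. Band density normalised to β-actin; triplicate.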

[8] = biological target: T1, NF-kappa-B inhibitor alpha (Homo sapiens) (UniProt P25963); experiment: Inhibition of TNFalpha-induced IkappaB-alpha phosphorylation in human K562/ADR cells assessed as decrease in NKkappaB activity at 0.3 uM measured at 12 to 48 hrs by Western blot analysis
T1 sequence (whole entry): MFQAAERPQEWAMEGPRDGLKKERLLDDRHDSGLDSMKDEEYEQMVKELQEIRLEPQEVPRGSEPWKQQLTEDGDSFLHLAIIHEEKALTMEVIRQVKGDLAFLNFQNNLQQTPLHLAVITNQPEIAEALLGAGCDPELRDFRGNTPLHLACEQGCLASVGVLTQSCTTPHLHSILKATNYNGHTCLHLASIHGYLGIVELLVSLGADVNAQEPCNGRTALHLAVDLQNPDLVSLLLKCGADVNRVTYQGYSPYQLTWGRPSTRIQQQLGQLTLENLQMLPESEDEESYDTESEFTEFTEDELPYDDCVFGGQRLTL
Outline: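 K562/ADR cells incubated with 0.3 μM for 0–48 h, then TNF-α for 30 min. Lysates blotted for phospho-IκB-α Ser32/36 (1:1000) and β-actin, detected by ECL. Densities normalised to β-actin; three experiments.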

[9] = Inhibition of NFkappaB signaling in human K562/ADR cells assessed as inhibition of TNFalpha-induced MDR1 promoter activity at 0.1 to 0.3 uM after 24 hrs by luciferase reporter gene assay; outline: as §3
[10] = Cytotoxicity against human K562/ADR cells assessed as cell viability after 48 hrs by MTT assay
Outline: (§5)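 Cells grown in RPMI 1640 with 10% FBS at 37 °C, 5% CO2; K562/ADR kept off ADR for 2 weeks before use. Cells seeded at 4 × 10^3 per well, exposed to 0.1–100 μM for 48 h. MTT added for 4 h, then SDS–isobutanol–HCl solubilisation overnight, absorbance read at 570 nm. IC50 from three experiments.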

[11] = Inhibition of NFkappaB signaling in human K562/ADR cells assessed as downregulation of MDR1 expression at 0.3 uM measured after 24 to 48 hrs by Western blot analysis; outline: as §4
[12] = system: K562; experiment: Cytotoxicity against human K562 cells assessed as cell viability after 48 hrs by MTT assay; outline: as §5
[13] = Inhibition of NFkappaB signaling-mediated MDR1 activity in human K562/ADR cells assessed as potentiation of adriamycin-induced cytotoxicity after 48 hrs by MTT assay

C[C@@H]1CC[C@@]2(OC1)O[C@H]1C[C@H]3[C@@H]4CC=C5C[C@@H](O[C@@H]6O[C@H](CO)[C@@H](O[C@@H]7O[C@@H](C)[C@H](O)[C@@H](O)[C@H]7O)[C@H](O)[C@H]6O[C@@H]6O[C@@H](C)[C@H](O)[C@@H](O)[C@H]6O)CC[C@]5(C)[C@H]4CC[C@]3(C)[C@H]1[C@@H]2C [DIOSCIN]
inhibition [1]: 93.1%
inhibition [2]: Active
inhibition [3]: 97.8%
inhibition [4]: 78.4%
inhibition [5]: 59.8%
inhibition [6]: Active
inhibition [7]: 91.4%
inhibition [8]: Active
inhibition [9]: Active
pIC50 ([10]; Homo sapiens, K562/Adr): 5.48
IC10 ([10]; human, k562/adr): 0.3 µM
inhibition [11]: 84.7%
pIC50 ([12]; Homo sapiens, K562, 48 h): 5.33
IC10 ([12]; human, k562, 48 h): 0.4 µM
inhibition [13]: Active
